# MEX-5 binding = C. elegans MEX-5 TCR-2 RNA binding activity; MEX-5/FITC-TCR2 RNA binding, fluorescence polarization; hits give low values; activity score (negative = inhibition of binding), % at 10 µM; Q9XUB2; 0.38% of 300,000 active;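 active = inhibition past about -25% in most replicates, and total fluorescence under double the plate's negative control median, limit read from the data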
# Target sequence (Q9XUB2 whole entry, looked up): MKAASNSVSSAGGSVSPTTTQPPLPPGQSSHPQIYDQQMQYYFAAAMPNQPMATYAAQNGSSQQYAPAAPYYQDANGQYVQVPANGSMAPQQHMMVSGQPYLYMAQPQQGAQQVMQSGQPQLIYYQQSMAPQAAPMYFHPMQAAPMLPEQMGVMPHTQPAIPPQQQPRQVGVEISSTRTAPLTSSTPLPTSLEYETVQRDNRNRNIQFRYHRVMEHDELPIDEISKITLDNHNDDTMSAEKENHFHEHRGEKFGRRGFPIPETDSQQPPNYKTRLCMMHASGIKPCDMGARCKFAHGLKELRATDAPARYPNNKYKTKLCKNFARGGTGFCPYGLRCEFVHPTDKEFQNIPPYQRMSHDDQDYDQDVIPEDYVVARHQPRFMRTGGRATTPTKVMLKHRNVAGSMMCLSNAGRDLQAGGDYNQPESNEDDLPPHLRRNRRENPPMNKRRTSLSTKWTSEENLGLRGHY
# EBV gp42 inh = blocks Epstein-Barr virus glycoprotein 42 binding | AID 1085 | 0.42% of 220,000 active | inhibition, % (tested at 21.74 µM) | Fluorescence polarization binding assay, mP read-out; in the data active = inhibition above about 50%
# ZTA DNA inh = blocks Epstein-Barr virus ZTA, an EBNA-1 counter-screen | P03206 | ZTA-DNA binding, fluorescence polarization | inhibition, % at 11 µM | 0.15% of 320,000 active; in the data active = inhibition above about 33%
# HCV core dimer = blocks dimerization of HCV core protein; inhibition, % at 5 µM; TR-FRET GST/Flag-core106 dimerization, 1536-well; 0.33% of 300,000 active;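 active = inhibition above the mean of all tested compounds plus 3 SD, set per screening campaign, cut at about 45% in these data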
#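 assay system = GST-tagged and Flag-tagged HCV core protein residues 1-106 | controls = unlabelled core106 and no-GST-core106 wells | incubation = compound-protein-antibody incubation 4 h at 22.5 °C | probe or stimulus = Eu donor and XL665 acceptor anti-tag antibodies | read-out = % inhibition based on acceptor/donor emission ratio | signal = TR-FRET 671 and 617 nm emission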
# EBNA-1 inhibitor = blocks EBNA-1 binding to DNA; EBNA-1 DNA binding, fluorescence polarization; inhibition, % at 14.8 µM; 0.34% of 300,000 active; AID 1950; in the data active = inhibition above about 28%
# NS3 helicase inh = HCV NS3 helicase inhibition. NS3 helicase DNA unwinding, Cy5 molecular beacon fluorescence. inhibition, % at 10.9 µM. 0.56% of 290,000 active. AID 1800;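 active = inhibition above the mean of all tested compounds plus 3 SD, set per campaign, cut at about 35% in these data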
#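 System: Hepatitis C virus NS3 helicase domain fragment enzyme | Reagent: Annealed dual-labelled DNA beacon duplex, ATP-started | Compound dosing: 10.9 µM single point, 0.8% DMSO | Incubation: 1 h reaction at 25 °C, ATP-initiated | Technique: Cy5 fluorescence | Evaluation: Percent inhibition from t60/t0 fluorescence ratio | Benchmarks: Low DMSO, high thioflavine S at 110 µM | Replication: Singlicate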
# EBNA-1 inh conf = EBNA-1 (EBV) inhibition, confirmation; AID 2292; shares compounds with EBNA-1 inhibitor; Recombinant EBNA-1 DBD, Cy5-DNA fluorescence polarization; inhibition, % at 14.8 µM; 35% of 830 active;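 active = mean inhibition across replicates above a set limit taken from the earlier primary screen, cut at about 28% in these data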
# ZTA counter trip = counter-screen for EBNA-1 inhibitors: Epstein-Barr virus ZTA inhibitors, triplicate; shares compounds with EBNA-1 inhibitor; Zta-ZRE DNA binding, Cy5 fluorescence polarization; inhibition, % at 11.1 µM; 830 tested, under 10 active; AID 2328;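 active = mean inhibition over triplicates above a set limit taken from the primary EBNA-1 screen, cut at about 37% in these data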;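 note: purified full length Zta protein with Cy5 labeled ZRE DNA probe; inhibitors lower polarization by freeing the labeled DNA probe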
# Hits are given with their value; - = inactive; ? = inconclusive; . = not tested or not shown. Hits are enriched below; roughly 1.7% of the tested compounds scored in any of these assays.
SMILES,MEX-5 binding,EBV gp42 inh,ZTA DNA inh,HCV core dimer,EBNA-1 inhibitor,NS3 helicase inh,EBNA-1 inh conf,ZTA counter trip
COc1ccc(CCNC(=O)c2sc(=S)n(C)c2N)cc1,-,-,-,-,28,-,-,-
CC(C)CCNC(=S)Nc1ccc([N+](=O)[O-])cc1,-,-,-,-,-,-,.,.
CC(=O)C(/C=N/c1cc(-c2ccc(C)cc2)nn1-c1ccccc1)=C(\C)O,-,-,-,-,30,-,50,-
CCN(c1ccccc1)S(=O)(=O)c1ccc(C(=O)Nc2ccc(C)cn2)cc1,-,.,-,-,-,.,.,.
CCOC(=O)c1ccc(NC(=O)CCc2nc(-c3ccc(Cl)cc3)no2)cc1,-,-,-,-,-,-,.,.
CCCCC1=CC2=C(c3ccco3)C(=O)C(C)(OC(=O)c3ccc(OC)cc3)C(=O)C2=CN1CC1CC1 (stereo unspecified),-,-,-,-,-,.,.,.
CSc1ccccc1NC(=O)Cn1nnc(-c2ccc(S(C)(=O)=O)cc2)n1,-,-,-,-,41,-,53,-
CC1(c2ccccc2)NC(=O)N(CCN2C(=O)c3ccccc3C2=O)C1=O (stereo unspecified),-,-,-,-,59,-,-,-
O=C(NNC(=O)C1CCC1)c1ccc(Br)cc1,-,.,-,-,-,.,.,.
CC(CCc1ccccc1)NC(=O)CNC(=O)c1ccccc1Br (stereo unspecified),-,.,-,-,-,-,.,.
COc1ccccc1CNS(=O)(=O)c1ccc2c(c1)N(C(C)=O)CCO2,-,.,-,-,-,-,.,.
COc1ccccc1/C=N/NC(=O)C(=O)Nc1ccccc1OC(F)(F)C(F)F,-,-,-,-,-,-,.,.
O=C(NNC(=O)C1CCN(S(=O)(=O)c2ccc(Cl)cc2)CC1)c1ccc(S(=O)(=O)N2CCCCC2)cc1,-,-,-,-,31.3,-,-,-
CN1CC=C2C(C#N)=C(N)C(C#N)(C#N)C(c3ccsc3)C2C1 (stereo unspecified),?,-,-,-,-,-,.,.
O=c1c2ccccc2nc(SCc2ccccc2)n1Cc1ccco1,-,-,-,-,-,-,.,.
O=c1c2cc(N3CCOCC3)ccc2[nH]c(=S)n1Cc1cccc(Cl)c1,-,-,-,-,30,-,-,-
O=C(N/N=C/c1ccc2c(c1)OCO2)c1cc2ccccc2o1,-,-,-,-,30,-,-,-
Cn1c(N)c(C(=O)CSc2nn(-c3ccc(F)cc3)c(=S)s2)c(=O)n(C)c1=O,.,.,-,.,.,.,.,.
CCOC(=O)CSc1n[nH]c(-c2ccco2)n1,-,-,-,-,-,-,.,.
COc1cc2cc3c(N)c(C(=O)NCc4ccco4)sc3nc2cc1OC,-,-,-,-,-,-,.,.
COCCOC(=O)c1c(NC(=O)COC(=O)Cc2cccc(OC)c2)sc(C(N)=O)c1C,-,.,-,-,39,-,98,-
COc1cc(/C=N\NC(=O)c2ccc(-c3ccccc3)cc2)ccc1OCC(N)=O,-,.,.,.,.,-,.,.
CCOC(=O)c1sc(N2C(=O)C(O)=C(C(=O)c3ccc(C)o3)C2c2cccc([N+](=O)[O-])c2)nc1C (stereo unspecified),-,.,-,-,33,-,-,-
O=C(Nc1cccc(-c2nnc(-c3ccccc3)o2)c1)C1CCCCC1,-,-,-,-,75,-,107,-
CCOC(=O)c1cnc(SCc2cccc3ccccc23)nc1N,-,-,-,-,105,-,-,-
Cc1ccc(CNC(=O)/C(C#N)=C/c2ccc(C)s2)cc1,-,-,-,-,-,-,.,.
N#Cc1cccc(NC(=O)CSc2nnc(C3CC3)n2C2CC2)c1,.,.,-,.,.,.,.,.
O=C(CSc1nc2ccc(NC(=O)CSc3nnnn3-c3ccccc3)cc2s1)Nc1ccccc1,-,-,-,-,49,-,61,-
